Reference: ChEMBL document CHEMBL1154928, “SAR and optimization of thiazole analogs as potent stearoyl-CoA desaturase inhibitors” (Bioorg Med Chem Lett, 2010)
pIC50: −log10 of the molar value. The source made the active and inactive calls. The calls are words filed in the database; no cut-off is given here.

How the values were obtained:
[1] = target: T1, Stearoyl-CoA desaturase (Homo sapiens, UniProt O00767); assay: Inhibition of SCD1 in human HepG2 cells assessed as [14C]stearic acid to [14C]oleic acid conversion pretreated 15 mins before [14C]stearic acid addition measured after 4 hrs by HPLC based scintillation assay; assay type: cell-based
T1 sequence (O00767 whole entry): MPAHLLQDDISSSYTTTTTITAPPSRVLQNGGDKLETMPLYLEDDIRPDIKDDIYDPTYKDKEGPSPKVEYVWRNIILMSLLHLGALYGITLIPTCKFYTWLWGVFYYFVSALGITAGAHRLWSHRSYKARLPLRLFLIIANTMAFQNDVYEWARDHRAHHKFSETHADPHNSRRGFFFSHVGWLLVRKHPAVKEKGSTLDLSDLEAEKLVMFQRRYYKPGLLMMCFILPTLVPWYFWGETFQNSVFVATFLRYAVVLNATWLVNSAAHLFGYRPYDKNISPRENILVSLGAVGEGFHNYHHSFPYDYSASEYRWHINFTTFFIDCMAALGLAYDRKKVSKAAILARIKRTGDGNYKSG

[2] = target: T2, Acyl-CoA desaturase 1 (Rattus norvegicus, UniProt P07308); assay: Inhibition of SCD1 in Wistar rat liver microsome assessed as [3H]stearoyl-CoA to [3H]oleoyl-CoA conversion pretreated 1 hr before [3H]stearoyl-CoA addition measured after 60 mins by HPLC based scintillation assay; assay type: microsomes
T2 sequence (P07308 whole entry): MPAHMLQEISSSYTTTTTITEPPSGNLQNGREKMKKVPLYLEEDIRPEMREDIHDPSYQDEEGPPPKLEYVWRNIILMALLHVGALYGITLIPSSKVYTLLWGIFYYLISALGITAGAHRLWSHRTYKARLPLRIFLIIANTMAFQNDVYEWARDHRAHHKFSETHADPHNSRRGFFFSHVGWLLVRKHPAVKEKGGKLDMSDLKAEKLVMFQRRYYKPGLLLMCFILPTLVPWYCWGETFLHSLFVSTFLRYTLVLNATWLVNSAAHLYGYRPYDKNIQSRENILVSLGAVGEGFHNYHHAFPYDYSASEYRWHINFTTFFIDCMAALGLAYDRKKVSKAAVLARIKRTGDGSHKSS

[3] = Oral bioavailability in C57BL/6 mouse at 10 mg/kg; assay type: ADME, organism-based, C57BL6; conditions: in vivo
[4] = AUC (0 to 24 hrs) in C57BL/6 mouse at 10 mg/kg, po; assay type: ADME, organism-based, C57BL6; parameters: time < 24 hr, dose 10 mg/kg, route oral; conditions: plasma
[5] = tested on: Mus musculus; assay: Toxicity in C57BL/6 mouse assessed as progressive alopecia at 0.2 mg/kg, po dosed QD for 7 days; assay type: organism-based, C57BL6; parameters: dose 0.2 mg/kg, route oral; conditions: in vivo, 168 h
[6] = Drug level in C57BL/6 mouse liver at 0.3 mg/ kg, po after 3 hrs; assay type: ADME, organism-based, C57BL6; parameters: dose 0.3 mg/ kg, route oral; conditions: read-out: Drug uptake
Method in brief: (§1)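 In vivo SCD activity was measured in mice fed a high carbohydrate diet and dosed orally. At 3 h, [1-14C]-stearic acid tracer was given intravenously and its conversion to [1-14C]-oleic acid in liver lipids was followed. The SCD activity index is the 14C-oleic/14C-stearic acid ratio. Liver compound concentration was also measured, and the ED50 was derived from the dose-response.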

[7] = tested on: Mus musculus; assay: Antidiabetic activity in C57BL/6 mouse assessed as reduction in insulin level at 0.2 mg/kg, po dosed QD for 4 weeks; assay type: functional, C57BL6; parameters: scale not given: the % may be the effect or the level left
[8] = tested on: Mus musculus; assay: Antidiabetic activity in C57BL/6 mouse assessed as reduction in plasma glucose level at 0.2 mg/kg, po dosed QD for 4 weeks; assay type: functional, C57BL6; parameters: scale not given: the % may be the effect or the level left
[9] = Plasma concentration in C57BL/6 mouse at 10 mg/kg, po after 6 hrs; assay type: ADME, organism-based, C57BL6; parameters: dose 10 mg/kg, route oral
Method in brief: (§2)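 Tissue distribution was measured in C57BL6 mice 6 h after a single 10 mg/kg oral dose. Compound levels were determined in liver, adipose tissue and plasma, and tissue-to-plasma ratios were calculated.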

[10] = Drug level in C57BL/6 mouse liver at 0.1 mg/ kg, po after 3 hrs; assay type: ADME, organism-based, C57BL6; parameters: dose 0.1 mg/ kg, route oral; conditions: read-out: Drug uptake; method in brief: as §1
[11] = Ratio of drug level in liver to plasma in C57BL/6 mouse at 10 mg/kg, po after 6 hrs; assay type: ADME, organism-based, C57BL6; parameters: dose 10 mg/kg, route oral; method in brief: as §2
[12] = Ratio of drug level in adipose tissue to plasma in C57BL/6 mouse at 10 mg/kg, po after 6 hrs; assay type: ADME, organism-based, C57BL6; parameters: dose 10 mg/kg, route oral; method in brief: as §2
[13] = Plasma concentration in C57BL/6 mouse at 0.3 mg/kg, po dosed QD for 3 days and measured on day 3; assay type: ADME, organism-based, C57BL6; parameters: dose 0.3 mg/kg, route oral
Method in brief: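 C57BL6 mice on a high fat diet were dosed orally once daily for 3 days at 0.3 mg/kg. Plasma was sampled on day 3 at the terminal 24 h post-dose point.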

[14] = tested on: Mus musculus; assay: Inhibition of SCD in C57BL/6 mouse liver assessed as [14C]stearic acid to [14C]oleic acid conversion at 1 mg/kg, po after 3 hrs by liver SCD activity index; assay type: functional; conditions: C57BL6, Liver; method in brief: as §1
[15] = Drug level in C57BL/6 mouse blood at 0.1 mg/ kg, po after 3 hrs; assay type: ADME, organism-based, C57BL6; parameters: dose 0.1 mg/ kg, route oral; conditions: read-out: Drug uptake
[16] = tested on: Mus musculus; assay: Toxicity in C57BL/6 mouse assessed as partial eye closure at 0.2 mg/kg, po dosed QD for 7 days; assay type: organism-based, C57BL6; parameters: dose 0.2 mg/kg, route oral; conditions: in vivo, 168 h
[17] = tested on: Mus musculus; assay: Inhibition of SCD in po dosed C57BL/6 mouse liver assessed as [14C]stearic acid to [14C]oleic acid conversion after 3 hrs by liver SCD activity index; assay type: functional; conditions: C57BL6, Liver; method in brief: as §1
[18] = tested on: Mus musculus; assay: Antiobesity activity in C57BL/6 mouse assessed as reduction in high fat diet-induced body weight gain at 0.2 mg/kg, po dosed QD for 4 weeks relative to control; assay type: functional, C57BL6; parameters: scale not given: the % may be the effect or the level left
[19] = Biodistribution in C57BL/6 mouse liver at 10 mg/kg, po after 6 hrs; assay type: ADME, organism-based, C57BL6; parameters: dose 10 mg/kg, route oral; conditions: read-out: Drug uptake; method in brief: as §2
[20] = Drug level in C57BL/6 mouse blood at 1 mg/ kg, po after 3 hrs; assay type: ADME, organism-based, C57BL6; parameters: dose 1 mg/ kg, route oral; conditions: read-out: Drug uptake
[21] = Drug level in C57BL/6 mouse liver at 1 mg/ kg, po after 3 hrs; assay type: ADME, organism-based, C57BL6; parameters: dose 1 mg/ kg, route oral; conditions: read-out: Drug uptake; method in brief: as §1
[22] = Biodistribution in C57BL/6 mouse skin at 10 mg/kg, po after 6 hrs; assay type: ADME, organism-based, C57BL6, Zone of skin; parameters: dose 10 mg/kg, route oral; conditions: read-out: Drug uptake
[23] = tested on: Mus musculus; assay: Inhibition of SCD in C57BL/6 mouse liver assessed as [14C]stearic acid to [14C]oleic acid conversion at 0.3 mg/kg, po after 3 hrs by liver SCD activity index; assay type: functional; conditions: C57BL6, Liver; method in brief: as §1
[24] = Drug level in C57BL/6 mouse blood at 0.3 mg/ kg, po after 3 hrs; assay type: ADME, organism-based, C57BL6; parameters: dose 0.3 mg/ kg, route oral; conditions: read-out: Drug uptake
[25] = Biodistribution in C57BL/6 mouse adipose tissue at 10 mg/kg, po after 6 hrs; assay type: ADME, organism-based, C57BL6; parameters: dose 10 mg/kg, route oral; conditions: read-out: Drug uptake; method in brief: as §2
[26] = tested on: Mus musculus; assay: Inhibition of SCD in C57BL/6 mouse liver assessed as [14C]stearic acid to [14C]oleic acid conversion at 0.1 mg/kg, po after 3 hrs by liver SCD activity index; assay type: functional, organism-based; parameters: dose 0.1 mg/kg; conditions: C57BL6; method in brief: as §1

COC(=O)Nc1cnc(N2CCC(Oc3ccccc3C(F)(F)F)CC2)s1
pIC50 [1]: 6.11
pIC50 [2]: 6.12

NC(=O)c1nnc(N2CCC(Oc3ccccc3C(F)(F)F)CC2)[nH]1
pIC50 [1]: 5.55
pIC50 [2]: 6.90

FC(F)(F)c1ccccc1OC1CCN(c2ncc(-c3ncon3)s2)CC1
bioavailability [3]: 33%
pIC50 [1]: 7.80
pIC50 [2]: 8.40
AUC(0-t) at 24 h [4]: 2.9 µM·h

NC(=O)Nc1cnc(N2CCC(Oc3ccccc3C(F)(F)F)CC2)s1
pIC50 [2]: 6.82

NC(=O)c1nc(N2CCC(Oc3ccccc3C(F)(F)F)CC2)no1
pIC50 [2]: 5.79

OCc1nc(-c2cnc(N3CCC(Oc4ccccc4C(F)(F)F)CC3)s2)no1
Activity [5]: Toxic
concentration at 3 h [6]: 1900 nM
Activity [7]: 4%
Activity [8]: 24%
concentration at 6 h [9]: 1100 nM
concentration at 3 h [10]: 600 nM
Kp at 6 h [11]: 6
Kp at 6 h [12]: 8
concentration at 72 h [13]: 180 nM
inhibition in vivo at 1 mg/kg [14]: 89%
concentration at 3 h [15]: < 25 nM
Activity [16]: Toxic
bioavailability [3]: 48%
ED50 [17]: 0.3 mg/kg
Activity [18]: 24%
concentration at 6 h [19]: 6700 nM
concentration at 3 h [20]: 180 nM
concentration at 3 h [21]: 5700 nM
concentration at 6 h [22]: 1800 nM
inhibition in vivo at 0.3 mg/kg [23]: 45%
concentration at 3 h [24]: < 25 nM
pIC50 [1]: 9.00
pIC50 [2]: 9.00
concentration at 6 h [25]: 8900 nM
AUC(0-t) at 24 h [4]: 16.8 µM·h
inhibition [26]: inactive

O=C1CCCN1c1cnc(N2CCC(Oc3ccccc3C(F)(F)F)CC2)s1
pIC50 [1]: 6.76
pIC50 [2]: 6.79

FC(F)(F)c1ccccc1OC1CCN(c2ncc(-c3nnco3)s2)CC1
pIC50 [1]: 7.19
pIC50 [2]: 7.47

NC(=O)c1csc(N2CCC(Oc3ccccc3C(F)(F)F)CC2)n1
pIC50 [1]: 5.19
pIC50 [2]: 6.17

Cc1nc(-c2cnc(N3CCC(Oc4ccccc4C(F)(F)F)CC3)s2)no1
bioavailability [3]: 24%
pIC50 [1]: 7.41
pIC50 [2]: 7.82
AUC(0-t) at 24 h [4]: 3.5 µM·h

NC(=O)c1cnc(N2CCN(C(=O)c3ccccc3C(F)(F)F)CC2)s1
Activity [5]: Toxic
Activity [16]: Toxic
ED50 [17]: 3 mg/kg
pIC50 [1]: 6.60
pIC50 [2]: 6.97

NC(=O)c1cc(N2CCC(Oc3ccccc3C(F)(F)F)CC2)no1
pIC50 [1]: 7.85
pIC50 [2]: 8.10

NC(=O)c1cnc(N2CCC(Oc3ccccc3C(F)(F)F)CC2)s1
pIC50 [1]: 8.00
pIC50 [2]: 8.52

NC(=O)c1cnc(N2CC[C@@H](Oc3ccccc3C(F)(F)F)C2)s1
pIC50 [2]: < 4.70

FC(F)(F)c1ccccc1OC1CCN(c2ncc(-c3ncco3)s2)CC1
pIC50 [1]: 7.26
pIC50 [2]: 7.85

NC(=O)c1nnc(N2CCC(Oc3ccccc3C(F)(F)F)CC2)s1
pIC50 [1]: 8.15
pIC50 [2]: 8.52

NS(=O)(=O)c1cnc(N2CCC(Oc3ccccc3C(F)(F)F)CC2)s1
pIC50 [1]: 5.99
pIC50 [2]: 7.39

NC(=O)c1cnc(N2CCN(S(=O)(=O)c3ccccc3C(F)(F)F)CC2)s1
pIC50 [2]: < 5.52

NC(=O)c1nnc(N2CCC(Oc3ccccc3C(F)(F)F)CC2)o1
pIC50 [1]: 6.70
pIC50 [2]: 7.08

NC(=O)c1cnc(N2CCN(Cc3ccccc3C(F)(F)F)CC2)s1
pIC50 [1]: 6.82
pIC50 [2]: 7.12

NC(=O)c1cnc(N2CC[C@H](Oc3ccccc3C(F)(F)F)C2)s1
pIC50 [1]: 7.08
pIC50 [2]: 7.92

Cc1nnc(-c2cnc(N3CCC(Oc4ccccc4C(F)(F)F)CC3)s2)s1
pIC50 [2]: 6.12

NC(=O)c1cnc(N2CCC(Sc3ccccc3C(F)(F)F)CC2)s1
pIC50 [1]: 7.62
pIC50 [2]: 8.40
